In ChEMBL document CHEMBL1123574, “Plant antitumor agents. 28. Resolution of a key tricyclic synthon, 5'(RS)-1,5-dioxo-5'-ethyl-5'-hydroxy-2'H,5'H,6'H-6'-oxopyrano[3' ,4'- f]delta 6,8-tetrahydro-indolizine: total synthesis and antitumor activity of 20(S)- and 20(R)-camptothecin” (1987):

Assays:
Type in all cases: functional
Mus musculus [1] = test: L-1210 mouse leukemia life prolongation activity was measured as T/C (mean survival time of treated animals divided by the mean survival time of the controls times 100) at dose 80 mg/kg
Method in brief: (§1)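 In vivo L-1210 leukemia in mice, run by NCI contractors by standard procedures. Two intraperitoneal doses given, on day 1 and day 5 of the study. Readout is mean survival time of treated animals over that of controls, ×100 (T/C).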

Mus musculus [2] = test: L-1210 mouse leukemia life prolongation activity was measured as T/C (mean survival time of treated animals divided by the mean survival time of the controls times 100) at dose 10 mg/kg; method in brief: as §1
Mus musculus [3] = test: L-1210 mouse leukemia life prolongation activity was measured as T/C (mean survival time of treated animals divided by the mean survival time of the controls times 100) at dose 20 mg/kg; method in brief: as §1
Mus musculus [4] = test: L-1210 mouse leukemia life prolongation activity was measured as T/C (mean survival time of treated animals divided by the mean survival time of the controls times 100) at dose 40 mg/kg; method in brief: as §1
Mus musculus [5] = test: L-1210 mouse leukemia life prolongation activity was measured as T/C (mean survival time of treated animals divided by the mean survival time of the controls times 100) at dose 2.5 mg/kg; method in brief: as §1
Mus musculus [6] = test: L-1210 mouse leukemia life prolongation activity was measured as T/C (mean survival time of treated animals divided by the mean survival time of the controls times 100) at dose 5 mg/kg; method in brief: as §1
Mus musculus [7] = test: L-1210 mouse leukemia life prolongation activity was measured as T/C(mean survival time of treated animals divided by the mean survival time of the controls times 100) at dose 2.5 mg/kg; method in brief: as §1
Mus musculus [8] = test: L-1210 mouse leukemia life prolongation activity was measured as T/C (mean survival time of treated animals divided by the mean survival time of the controls times 100) at dose 1.25 mg/kg; method in brief: as §1

| Structure (SMILES) | T/C (Mus musculus [1]) | T/C (Mus musculus [2]) | T/C (Mus musculus [3]) | T/C (Mus musculus [4]) | T/C (Mus musculus [5]) | T/C (Mus musculus [6]) | T/C (Mus musculus [7]) | T/C (Mus musculus [8]) |
| --- | --- | --- | --- | --- | --- | --- | --- | --- |
| CC[C@@](O)(C(=O)[O-])c1cc2n(c(=O)c1CO)Cc1cc3ccccc3nc1-2.[Na+] | 215 | 126 | 167 | 181 |  |  |  |  |
| CC[C@]1(O)C(=O)OCc2c1cc1n(c2=O)Cc2cc3ccccc3nc2-1 |  | 118 | 132 |  | 114 | 114 |  |  |
| CC[C@@]1(O)C(=O)OCc2c1cc1n(c2=O)Cc2cc3ccccc3nc2-1 [CAMPTOTHECIN] |  | 250 |  |  |  | 185 | 147 | 129 |
